Assay results: ChEMBL document CHEMBL1157101, “A series of alpha-heterocyclic carboxaldehyde thiosemicarbazones inhibit topoisomerase IIalpha catalytic activity” (J Med Chem, 2010)
The source made the active and inactive calls. The rule behind the calls is not given here.

How the values were obtained:
[1] = biological target: T1, DNA topoisomerase 2-alpha (Homo sapiens, UniProt P11388); assay: Inhibition of human topoisomerase 2alpha-mediated decatenation of kDNA
[2] = biological target: T1, DNA topoisomerase 2-alpha; assay: Binding affinity to human topoisomerase 2 alpha ATPase domain in presence of ATP
Procedure, shortened: (§1)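 Surface plasmon resonance. Human Topo IIα ATPase domain immobilised on CM5 chips after activation of surface carboxyl groups. Serial compound dilutions flowed over the chip and sensorgrams recorded. KD obtained by steady-state affinity fitting.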

[3] = system: HT-29; assay: Cell cycle arrest in human HT-29 cells pretreated with aphidicolin for 1 hr assessed as accumulation at G1/S phase after 24 hrs by flow cytometry in presence of nocdazole; type: functional, cell-based
Procedure, shortened: (§2)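 HT-29 cells stained with propidium iodide; cell-cycle distribution determined by flow cytometry.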

[4] = system: CCRF S-180; assay: Antitumor activity against mouse S180 cells transplanted in Kunming mouse assessed as inhibition of tumor growth at 25 mg/kg/day, ip for 7 days; type: functional; conditions: CCRF S-180, ip, 168 h, route intraperitoneal
Procedure, shortened: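 Female Kunming mice, 7 weeks old, 18-22 g, inoculated sc in the right armpit with S-180 sarcoma. Dosing began the next day, ip daily for 7 days; normal saline given iv as control. Tumours excised and weighed after treatment. Inhibitory rate (%) = (mean control tumour weight − mean treated tumour weight)/mean control tumour weight × 100.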

[5] = system: HeLa; assay: Antiproliferative activity against human HeLa cells after 72 hrs by sulforhodamine B assay; type: functional, cell-based
Procedure, shortened: (§3)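 Cells seeded and exposed in triplicate to graded compound concentrations for 72 h. Suspension cells read by MTT conversion to coloured product; adherent cells read by sulforhodamine B. IC50 (50% growth inhibition versus untreated control) derived by the Logit method.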

[6] = system: HT-29; assay: Inhibition of DNA synthesis in human HT-29 cells measured up to 8 hrs by BrdU incorporation assay; type: functional, cell-based
Procedure, shortened: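 HT-29 cells; DNA synthesis measured by BrdU incorporation with flow detection.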

[7] = biological target: T1, DNA topoisomerase 2-alpha; assay: Inhibition of human topoisomerase 2 alpha-mediated decatenation of kDNA at 100 uM after 15 mins
[8] = system: KB; assay: Antiproliferative activity against human KB cells after 72 hrs by sulforhodamine B assay; type: functional, cell-based; procedure, shortened: as §3
[9] = system: A549; assay: Antiproliferative activity against human A549 cells after 72 hrs by sulforhodamine B assay; type: functional, cell-based; conditions: A549, 72 h; procedure, shortened: as §3
[10] = system: HL60/MX2; assay: Cytotoxicity against human HL60/MX2 cells; type: functional, cell-based
[11] = biological target: T1, DNA topoisomerase 2-alpha; assay: Inhibition of topoisomerase-2 alpha in human HL60/MX2 cells assessed as antagonization of etoposide-mediated enzyme-DNA cleavage complex at 100 uM; type: cell-based
[12] = biological target: T1, DNA topoisomerase 2-alpha; assay: Inhibition of topoisomerase 2alpha-mediated displacement of Hoechst 33258 from DNA assessed as decrease in fluorescence; conditions: concentration not given here
[13] = Antiproliferative activity against human Rh30 cells after 72 hrs by sulforhodamine B assay; type: functional, cell-based; conditions: SJRH30, 72 h; procedure, shortened: as §3
[14] = system: LoVo; assay: Antiproliferative activity against human LoVo cells after 72 hrs by sulforhodamine B assay; type: functional, cell-based; procedure, shortened: as §3
[15] = system: MKN-45; assay: Antiproliferative activity against human MKN45 cells after 72 hrs by sulforhodamine B assay; type: functional, cell-based; conditions: MKN-45, 72 h; procedure, shortened: as §3
[16] = system: SGC-7901; assay: Antiproliferative activity against human SGC7901 cells after 72 hrs by sulforhodamine B assay; type: functional, cell-based; conditions: SGC-7901, 72 h; procedure, shortened: as §3
[17] = system: HT-29; assay: Cell cycle arrest in nocodazole pretreated human HT-29 cells assessed as accumulation at M phase at 1 uM after 24 hrs; type: functional, cell-based; procedure, shortened: as §2
[18] = biological target: T1, DNA topoisomerase 2-alpha; assay: Inhibition of topoisomerase-2 alpha in human HT-29 cells assessed as reversal of etoposide-mediated DNA double strand break measured as phosphorylated histone2A level at 100 uM by immunostaining; type: cell-based
[19] = system: SMMC-7721; assay: Antiproliferative activity against human SMMC7721 cells after 72 hrs by sulforhodamine B assay; type: functional, cell-based; conditions: SMMC-7721, 72 h; procedure, shortened: as §3
[20] = system: K562; assay: Antiproliferative activity against human K562 cells after 72 hrs by sulforhodamine B assay; type: functional, cell-based; conditions: K562, 72 h; procedure, shortened: as §3
[21] = biological target: T1, DNA topoisomerase 2-alpha; assay: Inhibition of human topoisomerase 2alpha-mediated relaxation of pBR322
[22] = biological target: T2, DNA topoisomerase 1 (Homo sapiens) (UniProt P11387); assay: Inhibition of human topoisomerase 1-mediated relaxation of pBR322 at 100 uM
T2 sequence (whole entry): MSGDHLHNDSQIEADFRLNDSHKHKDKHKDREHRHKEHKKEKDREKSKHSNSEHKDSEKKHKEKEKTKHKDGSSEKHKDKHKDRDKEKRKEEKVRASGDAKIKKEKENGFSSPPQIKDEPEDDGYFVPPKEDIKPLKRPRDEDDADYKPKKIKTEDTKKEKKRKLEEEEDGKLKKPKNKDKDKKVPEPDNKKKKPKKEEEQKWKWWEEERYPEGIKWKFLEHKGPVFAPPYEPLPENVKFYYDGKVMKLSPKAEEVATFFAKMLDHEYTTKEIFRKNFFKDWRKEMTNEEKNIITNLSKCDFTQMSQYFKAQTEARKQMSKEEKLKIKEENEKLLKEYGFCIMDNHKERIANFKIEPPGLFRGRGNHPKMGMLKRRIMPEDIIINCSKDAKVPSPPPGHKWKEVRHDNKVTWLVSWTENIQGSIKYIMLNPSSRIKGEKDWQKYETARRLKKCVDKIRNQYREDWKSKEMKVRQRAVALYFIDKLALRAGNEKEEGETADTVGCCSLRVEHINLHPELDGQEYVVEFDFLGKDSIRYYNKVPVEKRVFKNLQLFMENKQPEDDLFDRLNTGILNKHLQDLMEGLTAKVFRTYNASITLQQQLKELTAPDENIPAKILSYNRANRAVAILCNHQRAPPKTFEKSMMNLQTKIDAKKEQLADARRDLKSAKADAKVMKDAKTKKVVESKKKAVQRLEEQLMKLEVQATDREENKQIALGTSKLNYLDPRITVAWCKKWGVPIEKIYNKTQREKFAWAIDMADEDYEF

[23] = biological target: T2, DNA topoisomerase 1 (Homo sapiens); assay: Inhibition of human topoisomerase 1-mediated relaxation of pBR322 up to 125 uM
[24] = biological target: T2, DNA topoisomerase 1 (Homo sapiens); assay: Inhibition of topoisomerase 1-mediated unwinding of supercoiled DNA assessed as DNA intercalation
[25] = biological target: T1, DNA topoisomerase 2-alpha; assay: Binding affinity to human topoisomerase 2 alpha ATPase domain; procedure, shortened: as §1

T1 sequence (P11388 whole entry, the tested form may be a part): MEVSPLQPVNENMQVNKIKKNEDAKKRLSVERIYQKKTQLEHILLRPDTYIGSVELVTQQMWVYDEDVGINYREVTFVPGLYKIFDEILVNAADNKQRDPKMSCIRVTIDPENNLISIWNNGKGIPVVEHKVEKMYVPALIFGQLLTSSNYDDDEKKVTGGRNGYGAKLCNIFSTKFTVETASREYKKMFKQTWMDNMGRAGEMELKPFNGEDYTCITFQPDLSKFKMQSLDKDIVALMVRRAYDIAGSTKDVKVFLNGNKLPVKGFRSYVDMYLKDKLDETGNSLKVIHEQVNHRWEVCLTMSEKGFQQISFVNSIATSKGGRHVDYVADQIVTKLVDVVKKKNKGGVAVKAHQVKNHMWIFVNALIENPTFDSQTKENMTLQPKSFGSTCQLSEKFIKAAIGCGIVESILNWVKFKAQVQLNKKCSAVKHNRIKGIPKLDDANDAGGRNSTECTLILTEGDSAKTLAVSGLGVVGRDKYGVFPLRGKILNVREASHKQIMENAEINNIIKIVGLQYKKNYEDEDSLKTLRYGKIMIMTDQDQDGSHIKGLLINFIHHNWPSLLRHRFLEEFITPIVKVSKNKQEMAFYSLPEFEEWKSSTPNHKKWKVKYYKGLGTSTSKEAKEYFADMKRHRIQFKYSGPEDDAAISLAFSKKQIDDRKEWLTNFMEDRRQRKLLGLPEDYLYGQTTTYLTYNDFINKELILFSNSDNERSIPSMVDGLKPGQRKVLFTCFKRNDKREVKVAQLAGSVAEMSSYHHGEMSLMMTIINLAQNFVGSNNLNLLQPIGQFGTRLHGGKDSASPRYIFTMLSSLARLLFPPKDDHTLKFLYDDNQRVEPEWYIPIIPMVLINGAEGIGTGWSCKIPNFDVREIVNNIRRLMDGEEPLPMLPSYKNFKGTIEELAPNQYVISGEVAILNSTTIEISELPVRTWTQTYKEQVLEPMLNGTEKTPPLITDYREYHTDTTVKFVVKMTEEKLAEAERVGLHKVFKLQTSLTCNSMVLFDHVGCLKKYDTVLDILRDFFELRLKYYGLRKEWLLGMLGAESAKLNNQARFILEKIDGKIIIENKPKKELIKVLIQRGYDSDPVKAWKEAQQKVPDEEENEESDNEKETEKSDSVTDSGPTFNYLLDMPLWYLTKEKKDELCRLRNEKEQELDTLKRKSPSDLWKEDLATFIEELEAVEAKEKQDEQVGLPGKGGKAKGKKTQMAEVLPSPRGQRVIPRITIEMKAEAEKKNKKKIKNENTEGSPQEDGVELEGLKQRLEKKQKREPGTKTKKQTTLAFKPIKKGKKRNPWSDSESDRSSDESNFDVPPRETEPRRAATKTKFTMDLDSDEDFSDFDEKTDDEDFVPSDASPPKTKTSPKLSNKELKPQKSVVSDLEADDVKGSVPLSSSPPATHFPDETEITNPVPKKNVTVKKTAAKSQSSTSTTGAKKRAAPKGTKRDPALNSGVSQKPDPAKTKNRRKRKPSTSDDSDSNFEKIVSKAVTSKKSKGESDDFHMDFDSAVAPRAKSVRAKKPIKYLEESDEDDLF

**Q.** With `CN(C)C(=S)N/N=C/c1ccc2ccccc2n1` as the compound, how does the inhibition [1] read?
**A.** Dose-dependent effect

**Q.** What about the Activity [2] of the same compound?
**A.** inactive

**Q.** And the Activity [3]?
**A.** inactive

**Q.** What about the inhibition in vivo at 25 mg/kg/day [4] of the same compound?
**A.** 35.8%

**Q.** And the IC50 [5]?
**A.** 90 nM

**Q.** And the inhibition [6]?
**A.** Dose-dependent effect

**Q.** What about the “inhibition (active/not active)” value [7] of the same compound?
**A.** Active

**Q.** What about the IC50 [8] of the same compound?
**A.** 770 nM

**Q.** And the IC50 [9]?
**A.** 450 nM

**Q.** What about the Activity [10] of the same compound?
**A.** Active

**Q.** What about the inhibition [11] of the same compound?
**A.** Active

**Q.** What about the inhibition [12] of the same compound?
**A.** 22%

**Q.** And the IC50 [13]?
**A.** 2 nM

**Q.** And the IC50 [14]?
**A.** 60 nM

**Q.** And the IC50 [15]?
**A.** 830 nM

**Q.** And the IC50 [16]?
**A.** 30 nM

**Q.** And the Activity [17]?
**A.** Active

**Q.** And the inhibition [18]?
**A.** Active

**Q.** What about the IC50 [19] of the same compound?
**A.** 240 nM

**Q.** And the IC50 [20]?
**A.** 60 nM

**Q.** What about the inhibition [21] of the same compound?
**A.** Dose-dependent effect

**Q.** What about the inhibition [22] of the same compound?
**A.** Active

**Q.** And the inhibition [23]?
**A.** inactive

**Q.** And the inhibition [24]?
**A.** inactive

**Q.** What about the Kd [25] of the same compound?
**A.** 18300 nM
